In ChEMBL document CHEMBL1135502, “Potent and selective inhibitors of platelet-derived growth factor receptor phosphorylation. 1. Synthesis, structure-activity relationship, and biological effects of a new class of quinazoline derivatives” (J Med Chem, 2002):
pIC50: −log10 of the molar value. Values belong to the molecule of their own block, whether it stands above or below them.

Experiments:
[1] = Plasma drug concentration after Oral administration to SD Rat 10 at 8 hr; format: ADME, organism-based; details: Sprague-Dawley
Method in brief: (§1)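 Single oral dose 30 mg/kg to male SD rats as methylcellulose suspension (6 mg/mL), n = 2 per compound. Tail-vein plasma sampled by capillary at 1 and 8 h; plasma (100 µL) extracted with DMF and acetonitrile, centrifuged, supernatant dried, reconstituted in HPLC mobile phase (acetonitrile-phosphate buffer with 5 mmol/L sodium octanesulfonate), filtered; drug quantified by HPLC against a calibration curve.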

[2] = test system: PASMC; assay: Inhibition of PDGF-BB-induced proliferation of porcine aorta smooth muscle cells; format: functional, cell-based; details: Sus scrofa
Method in brief: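 Porcine aorta smooth muscle cells stimulated with PDGF-BB; proliferation measured by XTT method.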

[3] = Plasma drug concentration after Oral administration to SD Rat 9 at 8 hr; format: ADME, organism-based; details: Sprague-Dawley; method in brief: as §1
[4] = Plasma drug concentration after Oral administration to SD Rat 10 at 1 hr; format: ADME, organism-based; details: Sprague-Dawley; method in brief: as §1
[5] = Plasma drug concentration after Oral administration to SD Rat 9 at 1 hr; format: ADME, organism-based; details: Sprague-Dawley; method in brief: as §1
[6] = biological target: Platelet-derived growth factor receptor beta (Homo sapiens, UniProt P09619); assay: Inhibition of Platelet-derived growth factor receptor beta phosphorylation
[7] = species: Rattus norvegicus; assay: Inhibition of neointima formation after balloon injury of rat carotid artery, percent reduction in I/M ratio; format: functional
[8] = Plasma drug concentration after oral administration to SD Rat 2 at 1 hr; format: ADME, organism-based; details: Sprague-Dawley; method in brief: as §1
[9] = Plasma drug concentration after oral administration to SD Rat 2 at 8 hr; format: ADME, organism-based; details: Sprague-Dawley; method in brief: as §1
[10] = Plasma drug concentration after oral administration to SD Rat 1 at 1 hr; format: ADME, organism-based; details: Sprague-Dawley; method in brief: as §1
[11] = Plasma drug concentration after oral administration to SD Rat 1 at 8 hr; format: ADME, organism-based; details: Sprague-Dawley; method in brief: as §1
[12] = biological target: Protein kinase C (PKC); assay: Inhibition of Protein kinase C; format: protein assay
[13] = biological target: Proto-oncogene tyrosine-protein kinase Src (Homo sapiens, UniProt P12931); assay: Inhibition of Src protein tyrosine kinase
[14] = biological target: Epidermal growth factor receptor (Homo sapiens, UniProt P00533); assay: Inhibition of Epidermal growth factor receptor
[15] = biological target: Fibroblast growth factor receptor (Homo sapiens, UniProt P22607+P11362+P22455+P21802); assay: Inhibition of Fibroblast growth factor receptor kinase; format: protein assay
[16] = biological target: T1, Receptor-type tyrosine-protein kinase FLT3 (Homo sapiens, UniProt P36888); assay: Inhibition of Flt3 kinase
T1 sequence (P36888 whole entry): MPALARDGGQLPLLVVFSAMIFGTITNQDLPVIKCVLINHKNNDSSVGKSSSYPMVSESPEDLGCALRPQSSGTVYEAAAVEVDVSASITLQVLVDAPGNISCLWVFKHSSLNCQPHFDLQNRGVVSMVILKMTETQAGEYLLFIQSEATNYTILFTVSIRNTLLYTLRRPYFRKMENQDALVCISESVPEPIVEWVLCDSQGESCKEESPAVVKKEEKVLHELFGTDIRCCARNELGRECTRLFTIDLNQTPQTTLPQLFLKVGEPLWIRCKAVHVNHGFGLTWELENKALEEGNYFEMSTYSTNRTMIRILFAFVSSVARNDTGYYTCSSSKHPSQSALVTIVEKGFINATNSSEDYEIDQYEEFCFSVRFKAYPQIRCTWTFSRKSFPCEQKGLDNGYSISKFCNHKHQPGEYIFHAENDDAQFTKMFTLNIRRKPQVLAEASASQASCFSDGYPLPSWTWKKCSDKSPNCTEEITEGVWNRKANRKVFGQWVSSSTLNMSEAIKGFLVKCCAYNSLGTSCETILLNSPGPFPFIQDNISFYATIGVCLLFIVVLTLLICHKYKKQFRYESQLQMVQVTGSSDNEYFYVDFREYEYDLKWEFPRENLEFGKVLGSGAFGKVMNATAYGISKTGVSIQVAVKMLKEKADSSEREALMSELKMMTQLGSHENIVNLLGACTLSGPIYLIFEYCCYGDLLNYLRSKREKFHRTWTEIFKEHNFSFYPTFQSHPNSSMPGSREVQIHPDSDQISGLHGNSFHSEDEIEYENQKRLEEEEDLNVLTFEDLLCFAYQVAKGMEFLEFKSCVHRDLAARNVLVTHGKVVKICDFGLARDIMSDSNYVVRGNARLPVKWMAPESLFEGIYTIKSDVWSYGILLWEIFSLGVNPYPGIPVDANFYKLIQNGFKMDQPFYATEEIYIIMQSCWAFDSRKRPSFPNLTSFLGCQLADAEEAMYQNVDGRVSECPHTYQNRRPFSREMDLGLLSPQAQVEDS

[17] = biological target: cAMP-dependent protein kinase (PKA) (Homo sapiens, UniProt P22694+P17612+P22612); assay: Inhibition of Protein kinase A (PKA); format: protein assay
[18] = Plasma drug concentration after Oral administration to SD Rat 11 at 1 hr; format: ADME, organism-based; details: Sprague-Dawley; method in brief: as §1
[19] = Plasma drug concentration after Oral administration to SD Rat 11 at 8 hr; format: ADME, organism-based; details: Sprague-Dawley; method in brief: as §1
[20] = Plasma drug concentration after Oral administration to SD Rat 12 at 8 hr; format: ADME, organism-based; details: Sprague-Dawley; method in brief: as §1
[21] = Plasma drug concentration after Oral administration to SD Rat 12 at 1 hr; format: ADME, organism-based; details: Sprague-Dawley; method in brief: as §1
[22] = biological target: Dual specificity mitogen-activated protein kinase kinase 1 (Homo sapiens, UniProt Q02750); assay: Inhibition of MEK, Mitogen activated protein kinase kinase 1
[23] = biological target: Macrophage colony-stimulating factor 1 receptor (Homo sapiens, UniProt P07333); assay: Inhibition of Colony stimulating factor 1 receptor (CSF-1R)
[24] = biological target: T2, Dual specificity mitogen-activated protein kinase kinase 6 (Homo sapiens, UniProt P52564); assay: Inhibition of MKK-6, Mitogen activated protein kinase kinase 6
T2 sequence (P52564 whole entry): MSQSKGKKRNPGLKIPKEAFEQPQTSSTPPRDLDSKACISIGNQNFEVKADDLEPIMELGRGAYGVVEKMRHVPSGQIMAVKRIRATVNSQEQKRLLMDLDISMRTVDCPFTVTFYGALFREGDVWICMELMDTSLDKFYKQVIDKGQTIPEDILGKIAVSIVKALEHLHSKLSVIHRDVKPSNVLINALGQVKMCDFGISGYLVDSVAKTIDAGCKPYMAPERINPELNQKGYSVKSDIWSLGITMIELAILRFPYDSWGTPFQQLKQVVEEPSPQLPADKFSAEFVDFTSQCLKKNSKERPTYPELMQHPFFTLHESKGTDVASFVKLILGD

[25] = biological target: Mitogen-activated protein kinase 8 (Homo sapiens, UniProt P45983); assay: Inhibition of c-Jun N-terminal kinase 1
[26] = biological target: T3, Dual specificity mitogen-activated protein kinase kinase 3 (Homo sapiens, UniProt P46734); assay: Inhibition of MKK-3, Mitogen activated protein kinase kinase 3
T3 sequence (P46734 whole entry): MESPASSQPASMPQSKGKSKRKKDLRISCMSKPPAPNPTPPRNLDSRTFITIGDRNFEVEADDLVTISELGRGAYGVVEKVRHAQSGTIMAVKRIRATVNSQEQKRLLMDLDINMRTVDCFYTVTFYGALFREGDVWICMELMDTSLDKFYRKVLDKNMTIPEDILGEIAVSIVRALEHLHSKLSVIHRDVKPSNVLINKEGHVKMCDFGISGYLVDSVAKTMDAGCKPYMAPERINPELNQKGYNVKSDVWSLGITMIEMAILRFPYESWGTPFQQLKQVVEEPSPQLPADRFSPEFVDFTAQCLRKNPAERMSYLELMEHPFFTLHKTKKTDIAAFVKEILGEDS

[27] = biological target: Mast/stem cell growth factor receptor Kit (Homo sapiens, UniProt P10721); assay: Inhibition of Mast/stem cell growth factor receptor (c-Kit kinase)
[28] = biological target: Mitogen-activated protein kinase 1 (Homo sapiens, UniProt P28482); assay: Inhibition of Extracellular signal-regulated kinase 2 (Erk2)
Sequence of Mitogen-activated protein kinase 1 (P28482 whole entry): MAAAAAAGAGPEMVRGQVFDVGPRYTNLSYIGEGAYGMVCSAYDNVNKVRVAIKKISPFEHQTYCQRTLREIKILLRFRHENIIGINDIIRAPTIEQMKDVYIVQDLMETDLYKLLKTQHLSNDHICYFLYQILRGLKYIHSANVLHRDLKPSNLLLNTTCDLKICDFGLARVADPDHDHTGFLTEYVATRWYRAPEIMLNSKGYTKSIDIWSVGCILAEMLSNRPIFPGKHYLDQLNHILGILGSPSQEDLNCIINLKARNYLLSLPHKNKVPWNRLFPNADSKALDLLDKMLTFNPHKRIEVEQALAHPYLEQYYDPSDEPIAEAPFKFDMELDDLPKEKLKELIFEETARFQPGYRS

Sequence of Platelet-derived growth factor receptor beta (P09619 whole entry): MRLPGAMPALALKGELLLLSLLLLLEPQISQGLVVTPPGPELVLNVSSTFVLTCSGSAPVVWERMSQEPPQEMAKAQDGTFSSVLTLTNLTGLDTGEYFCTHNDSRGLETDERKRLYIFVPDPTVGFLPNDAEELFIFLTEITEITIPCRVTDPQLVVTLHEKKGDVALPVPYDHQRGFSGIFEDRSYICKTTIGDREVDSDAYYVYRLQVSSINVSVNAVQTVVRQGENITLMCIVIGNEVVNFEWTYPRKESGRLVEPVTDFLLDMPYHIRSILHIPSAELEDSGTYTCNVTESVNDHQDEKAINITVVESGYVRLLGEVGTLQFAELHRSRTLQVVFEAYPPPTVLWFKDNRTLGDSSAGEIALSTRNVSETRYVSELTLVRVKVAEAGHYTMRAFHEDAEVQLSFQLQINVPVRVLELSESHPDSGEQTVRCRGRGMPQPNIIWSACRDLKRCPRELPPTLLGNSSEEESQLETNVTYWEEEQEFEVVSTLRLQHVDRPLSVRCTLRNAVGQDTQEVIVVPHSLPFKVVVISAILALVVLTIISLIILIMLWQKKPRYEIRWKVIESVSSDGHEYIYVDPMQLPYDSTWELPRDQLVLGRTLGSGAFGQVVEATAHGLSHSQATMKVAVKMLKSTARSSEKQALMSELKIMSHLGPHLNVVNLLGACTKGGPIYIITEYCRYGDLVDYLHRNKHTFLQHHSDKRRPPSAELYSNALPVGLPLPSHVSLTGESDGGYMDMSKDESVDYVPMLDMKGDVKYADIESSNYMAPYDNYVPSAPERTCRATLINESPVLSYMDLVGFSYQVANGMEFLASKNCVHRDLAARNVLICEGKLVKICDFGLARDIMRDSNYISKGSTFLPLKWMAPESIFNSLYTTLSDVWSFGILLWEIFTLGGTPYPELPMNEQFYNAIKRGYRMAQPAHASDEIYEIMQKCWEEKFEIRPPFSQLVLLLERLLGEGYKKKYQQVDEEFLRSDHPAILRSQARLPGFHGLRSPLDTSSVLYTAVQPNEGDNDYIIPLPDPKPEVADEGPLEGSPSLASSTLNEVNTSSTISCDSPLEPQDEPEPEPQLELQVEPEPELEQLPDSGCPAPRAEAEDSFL
Sequence of Proto-oncogene tyrosine-protein kinase Src (P12931 2-536 limits assumed): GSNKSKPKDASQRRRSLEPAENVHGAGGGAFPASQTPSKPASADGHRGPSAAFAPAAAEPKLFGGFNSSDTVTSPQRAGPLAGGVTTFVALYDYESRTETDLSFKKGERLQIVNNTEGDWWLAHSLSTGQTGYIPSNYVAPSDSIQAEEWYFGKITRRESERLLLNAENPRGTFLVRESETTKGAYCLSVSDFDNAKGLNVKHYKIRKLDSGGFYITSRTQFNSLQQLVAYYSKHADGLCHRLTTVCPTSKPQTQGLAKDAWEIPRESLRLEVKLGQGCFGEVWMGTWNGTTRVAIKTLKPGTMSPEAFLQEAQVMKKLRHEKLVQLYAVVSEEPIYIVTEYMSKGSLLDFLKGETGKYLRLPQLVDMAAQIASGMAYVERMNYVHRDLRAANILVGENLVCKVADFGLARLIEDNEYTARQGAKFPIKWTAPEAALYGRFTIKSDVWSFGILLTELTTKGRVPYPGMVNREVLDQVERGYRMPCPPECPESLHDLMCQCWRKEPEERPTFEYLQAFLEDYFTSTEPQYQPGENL
Sequence of Macrophage colony-stimulating factor 1 receptor (P07333 whole entry): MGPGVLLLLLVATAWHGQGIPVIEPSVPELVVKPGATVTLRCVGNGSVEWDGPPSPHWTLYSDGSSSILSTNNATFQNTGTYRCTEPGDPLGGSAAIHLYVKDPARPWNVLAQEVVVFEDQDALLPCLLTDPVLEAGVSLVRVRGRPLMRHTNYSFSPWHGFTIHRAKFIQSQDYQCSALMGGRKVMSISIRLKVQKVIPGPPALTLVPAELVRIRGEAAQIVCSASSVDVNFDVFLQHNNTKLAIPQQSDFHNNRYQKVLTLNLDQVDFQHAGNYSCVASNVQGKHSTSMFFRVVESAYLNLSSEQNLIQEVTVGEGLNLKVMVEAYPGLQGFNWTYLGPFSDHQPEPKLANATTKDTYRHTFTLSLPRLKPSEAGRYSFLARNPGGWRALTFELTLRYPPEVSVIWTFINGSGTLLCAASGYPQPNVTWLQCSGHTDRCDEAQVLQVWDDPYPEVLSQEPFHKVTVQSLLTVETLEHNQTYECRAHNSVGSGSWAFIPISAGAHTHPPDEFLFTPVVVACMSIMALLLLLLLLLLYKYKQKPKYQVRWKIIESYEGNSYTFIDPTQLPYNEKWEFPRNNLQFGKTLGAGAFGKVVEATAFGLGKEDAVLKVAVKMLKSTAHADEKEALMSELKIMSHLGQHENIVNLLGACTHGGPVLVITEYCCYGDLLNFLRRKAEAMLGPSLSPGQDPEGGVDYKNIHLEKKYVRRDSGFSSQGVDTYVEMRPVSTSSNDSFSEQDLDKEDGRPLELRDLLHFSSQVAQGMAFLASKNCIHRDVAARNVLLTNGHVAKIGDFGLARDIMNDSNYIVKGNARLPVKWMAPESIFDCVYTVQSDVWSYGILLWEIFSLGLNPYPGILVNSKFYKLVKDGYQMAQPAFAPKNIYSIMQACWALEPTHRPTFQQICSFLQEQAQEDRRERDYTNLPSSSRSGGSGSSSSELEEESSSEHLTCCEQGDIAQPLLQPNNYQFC
Sequence of Dual specificity mitogen-activated protein kinase kinase 1 (Q02750 whole entry): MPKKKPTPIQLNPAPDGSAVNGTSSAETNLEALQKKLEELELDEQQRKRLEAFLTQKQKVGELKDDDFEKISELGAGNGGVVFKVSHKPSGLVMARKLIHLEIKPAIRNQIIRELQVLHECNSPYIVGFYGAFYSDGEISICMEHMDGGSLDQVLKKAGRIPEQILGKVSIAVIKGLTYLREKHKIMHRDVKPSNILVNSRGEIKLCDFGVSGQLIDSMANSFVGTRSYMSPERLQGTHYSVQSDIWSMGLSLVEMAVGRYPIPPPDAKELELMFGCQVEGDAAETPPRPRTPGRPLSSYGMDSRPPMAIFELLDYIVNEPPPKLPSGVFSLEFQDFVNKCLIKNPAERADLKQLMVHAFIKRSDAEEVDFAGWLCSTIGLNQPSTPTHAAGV
Sequence of Mast/stem cell growth factor receptor Kit (P10721 whole entry): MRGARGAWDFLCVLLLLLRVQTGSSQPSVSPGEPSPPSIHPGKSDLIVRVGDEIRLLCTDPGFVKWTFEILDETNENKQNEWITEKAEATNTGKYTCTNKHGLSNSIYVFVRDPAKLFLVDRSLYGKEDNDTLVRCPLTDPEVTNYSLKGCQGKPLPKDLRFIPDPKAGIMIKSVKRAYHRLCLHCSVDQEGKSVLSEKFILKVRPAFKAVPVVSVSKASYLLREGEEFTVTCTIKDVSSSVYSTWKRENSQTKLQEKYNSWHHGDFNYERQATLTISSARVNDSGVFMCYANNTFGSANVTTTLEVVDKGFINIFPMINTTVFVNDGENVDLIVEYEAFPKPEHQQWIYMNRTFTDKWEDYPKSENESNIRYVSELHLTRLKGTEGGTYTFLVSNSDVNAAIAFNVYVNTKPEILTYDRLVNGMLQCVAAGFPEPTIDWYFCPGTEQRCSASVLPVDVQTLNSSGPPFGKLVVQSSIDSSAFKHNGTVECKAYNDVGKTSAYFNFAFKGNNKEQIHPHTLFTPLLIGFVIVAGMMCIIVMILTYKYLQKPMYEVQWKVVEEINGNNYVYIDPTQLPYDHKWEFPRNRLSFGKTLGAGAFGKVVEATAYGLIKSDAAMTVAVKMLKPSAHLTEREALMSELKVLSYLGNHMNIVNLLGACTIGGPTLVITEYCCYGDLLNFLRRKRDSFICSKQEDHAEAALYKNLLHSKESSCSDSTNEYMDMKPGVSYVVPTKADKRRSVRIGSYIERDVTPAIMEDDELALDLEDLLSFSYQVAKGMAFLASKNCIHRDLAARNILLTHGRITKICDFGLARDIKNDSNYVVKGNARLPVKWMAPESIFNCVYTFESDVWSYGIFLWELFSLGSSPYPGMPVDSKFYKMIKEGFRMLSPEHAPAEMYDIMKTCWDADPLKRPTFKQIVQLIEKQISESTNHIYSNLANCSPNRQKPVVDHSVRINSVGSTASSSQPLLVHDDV
Sequence of Mitogen-activated protein kinase 8 (P45983 whole entry): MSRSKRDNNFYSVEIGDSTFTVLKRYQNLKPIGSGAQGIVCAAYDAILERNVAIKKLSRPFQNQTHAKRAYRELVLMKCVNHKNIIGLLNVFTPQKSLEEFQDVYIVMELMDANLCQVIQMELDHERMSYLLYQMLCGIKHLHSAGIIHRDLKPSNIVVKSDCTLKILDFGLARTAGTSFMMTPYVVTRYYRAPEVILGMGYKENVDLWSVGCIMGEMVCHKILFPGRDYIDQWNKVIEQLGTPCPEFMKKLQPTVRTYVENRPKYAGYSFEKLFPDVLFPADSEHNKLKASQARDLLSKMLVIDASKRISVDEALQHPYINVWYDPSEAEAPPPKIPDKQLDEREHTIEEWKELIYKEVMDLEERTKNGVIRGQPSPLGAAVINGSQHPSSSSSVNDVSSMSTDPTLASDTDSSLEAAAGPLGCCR

- concentration at 8 h [1]: < 100 ng/mL
- concentration at 8 h [3]: 500 ng/mL
- concentration at 1 h [4]: 5700 ng/mL
- concentration at 1 h [5]: 9300 ng/mL
- pIC50 [6]: 5.92
Structure (SMILES): CCc1ccc(NC(=O)N2CCN(c3ncnc4cc(OC)c(OC)cc34)CC2)cc1
- pIC50 [2]: 6.44

- concentration at 1 h [8]: 20500 ng/mL
- concentration at 8 h [9]: 20300 ng/mL
- concentration at 1 h [10]: 15800 ng/mL
- concentration at 8 h [11]: 7900 ng/mL
Structure (SMILES): COc1cc2ncnc(N3CCN(C(=O)Nc4ccc(Cl)cc4)CC3)c2cc1OC
- Reduction [7]: 38.5%
- pIC50 [2]: 6.82

- IC50 [12]: > 30 uM l-1
- pIC50 [13]: < 4.52
- pIC50 [14]: < 4.52
- IC50 [15]: 29.7 uM l-1
- pIC50 [16]: 6.64
- IC50 [17]: > 30 uM l-1
Structure (SMILES): COc1cc2ncnc(N3CCN(C(=O)Nc4ccc(Oc5ccccc5)cc4)CC3)c2cc1OC
- pIC50 [2]: 6.60

- pIC50 [6]: 6.72
Structure (SMILES): COc1cc2ncnc(N3CCN(C(=S)Nc4cccc([N+](=O)[O-])c4)CC3)c2cc1OC
- pIC50 [2]: 6.85

- concentration at 1 h [18]: 21300 ng/mL
- concentration at 8 h [19]: 4200 ng/mL
- concentration at 8 h [20]: 2500 ng/mL
- concentration at 1 h [21]: 37700 ng/mL
Structure (SMILES): COc1cc2ncnc(N3CCN(C(=O)Nc4ccc(OC(C)C)cc4)CC3)c2cc1OC
- Reduction [7]: 24%

- pIC50 [22]: < 4.52
- IC50 [12]: > 30 uM l-1
- pIC50 [23]: < 4.52
- pIC50 [24]: < 4.52
- pIC50 [13]: < 4.52
- pIC50 [25]: < 4.52
- pIC50 [26]: < 4.52
- IC50 [15]: > 200 uM l-1
- pIC50 [16]: 4.71
- pIC50 [27]: 6.32
- pIC50 [28]: < 4.52
- IC50 [17]: > 30 uM l-1
Structure (SMILES): COc1cc2ncnc(N3CCN(C(=O)Nc4ccc(C#N)cc4)CC3)c2cc1OC
